This is an account of results in ChEMBL document CHEMBL4145462, “Nitrogen-containing ecdysteroid derivatives vs. multi-drug resistance in cancer: Preparation and antitumor activity of oximes, oxime ethers and a lactam” (Eur J Med Chem, 2018).

SMILES strings stand for the structures.

What is called IC50 is the concentration that inhibits the measured activity by half. High values mean weaker potency, low ones greater potency. What is called inhibition is how much of the control response was suppressed.

Data set [1] is described as follows: Synergistic cytotoxicity against mouse L5178 cells assessed as combination index at ED50 using 150:1 test compound to doxorubicin ratio after 48 hrs by MTT-based checkerboard microplate method. Format: functional. The procedure, abridged: (§1)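 Checkerboard microplate combinations of compound with doxorubicin at constant molar ratios. 5 × 10^4 cells/well in McCoy's 5A, 48 h at 37°C, 5% CO2. MTT added to 0.5 mg/mL final for 4 h, SDS/HCl overnight, OD read at 540 and 630 nm. Combination indices derived per ratio for 50%, 75% and 90% growth inhibition by median-effect analysis.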

Data set [2] can be described thus: Synergistic cytotoxicity against mouse L5178 cells assessed as combination index at ED90 using 600:1 test compound to doxorubicin ratio after 48 hrs by MTT-based checkerboard microplate method. Format: functional. The procedure, abridged: as §1
Data set [3] can be described thus: Synergistic cytotoxicity against mouse L5178 cells assessed as combination index at ED50 using 75:1 test compound to doxorubicin ratio after 48 hrs by MTT-based checkerboard microplate method. Format: functional. A digest of the protocol: as §1
Data set [4] has as its system SiHa. Briefly: Antiproliferative activity against human SiHa cells after 72 hrs by MTT assay. Format: functional, cell-based. The procedure, abridged: (§2)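 Cells grown in MEM with 10% FCS, 1% non-essential amino acids and 1% penicillin-streptomycin. Seeded at 5000 cells/well, exposed to 0.1–30.0 µM compound for 72 h. MTT (5 mg/ml solution) was then added for 4 h, formazan dissolved in DMSO, and absorbance read at 545 nm. Cisplatin served as positive control. IC50 came from sigmoidal dose–response fits (log inhibitor vs normalized response, variable slope).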
(In general: Formazan colour is commonly taken as a measure of viable cells.)

A short description of data set [5]: Synergistic cytotoxicity against mouse L5178 cells assessed as combination index at ED75 using 37.5:1 test compound to doxorubicin ratio after 48 hrs by MTT-based checkerboard microplate method. Format: functional. A digest of the protocol: as §1
The nature of data set [6]: Synergistic cytotoxicity against mouse L5178 cells assessed as combination index at ED90 using 37.5:1 test compound to doxorubicin ratio after 48 hrs by MTT-based checkerboard microplate method. Format: functional. The procedure, abridged: as §1
For data set [7], the system named is MDA-MB-231. Put plainly: Antiproliferative activity against human MDA-MB-231 cells after 72 hrs by MTT assay. Format: functional, cell-based. The note with it: MDA-MB-231, 72 h. A digest of the protocol: as §2
A short description of data set [8]: Synergistic cytotoxicity against mouse L5178 cells assessed as combination index at ED90 using 75:1 test compound to doxorubicin ratio after 48 hrs by MTT-based checkerboard microplate method. Format: functional. The procedure, abridged: as §1
Data set [9] can be described thus: Synergistic cytotoxicity against mouse L5178 cells assessed as combination index at ED50 using 600:1 test compound to doxorubicin ratio after 48 hrs by MTT-based checkerboard microplate method. Format: functional. A digest of the protocol: as §1
The nature of data set [10]: Synergistic cytotoxicity against mouse L5178 cells assessed as combination index at ED75 using 75:1 test compound to doxorubicin ratio after 48 hrs by MTT-based checkerboard microplate method. Format: functional. A digest of the protocol: as §1
The target of data set [11] is ABCB1 (P-glycoprotein) (Homo sapiens, UniProt P08183). Briefly: Inhibition of human ABCB1 expressed in mouse L5178 cells assessed as increase in rhodamine-123 accumulation at 2 uM after 10 mins by flow cytometric analysis relative to control. Format: cell-based. The note with it: mouse L5178 cells expressing human ABCB1, probe rhodamine-123. The procedure, abridged:
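Cells at 2 × 10^6/mL were preincubated 10 min with compound. Rhodamine 123 then added to 5.2 µM final, 20 min at 37 °C. Cells washed twice in PBS, resuspended and read by flow cytometry. Percent inhibition was scaled between MDR-cell accumulation (0%) and parental L5178 accumulation (100%). Controls: 100 nM tariquidar (positive) and 2% DMSO (negative).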

The nature of data set [12]: Synergistic cytotoxicity against mouse L5178 cells expressing human ABCB1 assessed as combination index at ED75 using 1.875:1 test compound to doxorubicin ratio after 48 hrs by MTT-based checkerboard microplate method. Format: functional. The procedure, abridged: as §1
The nature of data set [13]: Synergistic cytotoxicity against mouse L5178 cells expressing human ABCB1 assessed as combination index at ED90 using 1.875:1 test compound to doxorubicin ratio after 48 hrs by MTT-based checkerboard microplate method. Format: functional. The procedure, abridged:
as §1

A short description of data set [14]: Synergistic cytotoxicity against mouse L5178 cells expressing human ABCB1 assessed as combination index at ED50 using 1.875:1 test compound to doxorubicin ratio after 48 hrs by MTT-based checkerboard microplate method. Format: functional. The procedure, abridged:
as §1

Data set [15] can be described thus: Synergistic cytotoxicity against mouse L5178 cells assessed as combination index at ED75 using 18.75:1 test compound to doxorubicin ratio after 48 hrs by MTT-based checkerboard microplate method. Format: functional. The procedure, abridged: as §1
Data set [16] in a line: Synergistic cytotoxicity against mouse L5178 cells assessed as combination index at ED90 using 18.75:1 test compound to doxorubicin ratio after 48 hrs by MTT-based checkerboard microplate method. Format: functional. The procedure, abridged: as §1
The nature of data set [17]: Synergistic cytotoxicity against mouse L5178 cells assessed as combination index at ED50 using 18.75:1 test compound to doxorubicin ratio after 48 hrs by MTT-based checkerboard microplate method. Format: functional. The procedure, abridged:
as §1

Chain of ABCB1 (P-glycoprotein) (P08183 whole entry): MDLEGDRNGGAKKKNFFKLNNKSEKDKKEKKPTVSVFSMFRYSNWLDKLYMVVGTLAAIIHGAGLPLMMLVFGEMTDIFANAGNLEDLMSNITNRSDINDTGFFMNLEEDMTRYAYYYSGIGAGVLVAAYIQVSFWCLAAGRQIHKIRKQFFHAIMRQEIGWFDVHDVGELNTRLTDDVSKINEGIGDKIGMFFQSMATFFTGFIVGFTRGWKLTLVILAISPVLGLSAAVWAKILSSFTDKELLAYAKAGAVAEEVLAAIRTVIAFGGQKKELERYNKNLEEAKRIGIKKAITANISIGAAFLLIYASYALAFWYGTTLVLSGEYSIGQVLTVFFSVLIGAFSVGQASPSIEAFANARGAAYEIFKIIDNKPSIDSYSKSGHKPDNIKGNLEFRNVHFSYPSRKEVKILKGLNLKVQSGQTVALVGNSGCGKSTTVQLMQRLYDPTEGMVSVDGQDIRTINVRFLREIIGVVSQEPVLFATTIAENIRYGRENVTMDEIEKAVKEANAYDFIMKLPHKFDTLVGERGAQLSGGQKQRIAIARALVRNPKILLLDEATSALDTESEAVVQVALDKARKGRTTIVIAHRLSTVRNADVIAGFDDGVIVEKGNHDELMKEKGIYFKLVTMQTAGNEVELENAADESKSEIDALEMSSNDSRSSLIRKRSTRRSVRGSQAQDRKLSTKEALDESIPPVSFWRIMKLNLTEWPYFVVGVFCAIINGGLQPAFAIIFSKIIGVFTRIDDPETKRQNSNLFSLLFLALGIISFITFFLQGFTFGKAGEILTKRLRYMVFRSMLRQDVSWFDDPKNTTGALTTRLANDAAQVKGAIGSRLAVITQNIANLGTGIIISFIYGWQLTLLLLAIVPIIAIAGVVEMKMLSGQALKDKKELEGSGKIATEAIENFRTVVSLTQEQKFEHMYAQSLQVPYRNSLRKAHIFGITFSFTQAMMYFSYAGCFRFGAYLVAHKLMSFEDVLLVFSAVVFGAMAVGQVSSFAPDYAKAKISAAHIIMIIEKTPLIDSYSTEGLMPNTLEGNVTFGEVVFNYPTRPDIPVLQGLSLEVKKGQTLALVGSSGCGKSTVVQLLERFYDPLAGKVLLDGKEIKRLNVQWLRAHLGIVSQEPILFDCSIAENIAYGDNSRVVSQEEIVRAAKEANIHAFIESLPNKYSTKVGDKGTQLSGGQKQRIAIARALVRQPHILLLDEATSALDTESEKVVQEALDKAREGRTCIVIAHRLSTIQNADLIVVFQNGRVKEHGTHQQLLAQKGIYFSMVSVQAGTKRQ

On to `C=CCO/N=C1/C=C2C3=CC[C@H]([C@@]4(C)OC(C)(C)O[C@@H]4CCC(C)(C)O)[C@@]3(C)CC[C@@H]2[C@@]2(C)C[C@@H]3OC(C)(C)O[C@@H]3C[C@@H]12`, for which the CI turned out to be 0.24 in [1]; 1.12 in [2]; 0.58 in [3]; 0.47 in [5]; 0.47 in data set [6]; 0.44 in data set [8]. Moreover, the CI was 0.88 in data set [9] and 0.5 in [10]. Besides, the IC50 in data set [4] is > 30 µM; in [7], 29.4 µM. In addition, the inhibition at 10 min, 2 µM in data set [11] turned out to be 61.1%.
In the case of `CCO/N=C1/C=C2[C@H](CC[C@]3(C)[C@@H]([C@@]4(C)OC(C)(C)O[C@@H]4CCC(C)(C)O)CC[C@@]23O)[C@@]2(C)C[C@@H]3OC(C)(C)O[C@@H]3C[C@@H]12`, the CI turned out to be 0.18 in data set [1]; 0.17 in [12]; 0.94 in data set [2]; 0.58 in [3]; 0.1 in data set [13]; 0.52 in data set [5]. Also, the CI was 0.45 in [6]; 0.36 in [14]; 0.58 in data set [8]; 0.75 in data set [9]; 0.58 in data set [10]. For the same compound, the figures for the IC50 in data set [4] and in data set [7] were > 30 µM and 25.1 µM, respectively. Further, the inhibition at 10 min, 2 µM in data set [11] came to 19%.
Regarding `C=CCO/N=C1/C=C2[C@H](CC[C@]3(C)[C@@H]([C@@]4(C)OC(C)(C)O[C@@H]4CCC(C)(C)O)CC[C@@]23O)[C@@]2(C)C[C@@H]3OC(C)(C)O[C@@H]3C[C@@H]12`, the CI in [15] is 1.13; in data set [1], 0.17; in data set [16], 1.25; in [3] it was 0.7; in data set [5] it was 1.11; in [6] it was 1.2. For the same compound, the CI in data set [8] is given as 1.03; in data set [17], 1.05; in [10], 0.83. Also, the IC50 in data set [4] was > 30 µM; in [7] it was 26.9 µM. For the same compound, the inhibition at 10 min, 2 µM in data set [11] is 24.2%.
On to `CCO/N=C1/C=C2C3=CC[C@H]([C@@]4(C)OC(C)(C)O[C@@H]4CCC(C)(C)O)[C@@]3(C)CC[C@@H]2[C@@]2(C)C[C@@H]3OC(C)(C)O[C@@H]3C[C@@H]12`, for which the CI is 0.21 in data set [1]; 1 in [2]; 0.49 in [3]; 0.66 in data set [5]; 0.6 in [6]; 0.52 in data set [8]. The CI turned out to be 1.21 in data set [9] and 0.5 in data set [10]. The results for the IC50 in [4] and in [7] were > 30 µM and 26 µM, respectively. In data set [11], the inhibition at 10 min, 2 µM was 56.4%.
Consider `CC(C)(O)CC[C@H]1OC(C)(C)O[C@]1(C)[C@H]1CC=C2C3=C/C(=N/OC(C)(C)C)[C@@H]4C[C@H]5OC(C)(C)O[C@H]5C[C@]4(C)[C@H]3CC[C@@]21C`, for which the CI is 0.34 in data set [1]; 0.94 in data set [2]; 0.82 in data set [3]; 0.59 in data set [5]; 0.66 in [6]; 0.55 in [8]. Moreover, the results for the CI in data set [9] and in [10] were 0.88 and 0.67, respectively. Moreover, the IC50 in data set [4] came to 8.14 µM; in [7] it was 15.7 µM. For the same compound, in data set [11], the inhibition at 10 min, 2 µM was 59%.
As to `CO/N=C1/C=C2C3=CC[C@H]([C@@]4(C)OC(C)(C)O[C@@H]4CCC(C)(C)O)[C@@]3(C)CC[C@@H]2[C@@]2(C)C[C@@H]3OC(C)(C)O[C@@H]3C[C@@H]12`, the CI in data set [1] amounted to 0.18; in data set [2], 1.3; in data set [3], 0.69; in data set [5], 0.47; in [6], 0.31; in data set [8], 0.39. Further, the CI in data set [9] was found to be 1.14; in [10], 0.5. Moreover, the IC50 is > 30 µM in data set [4] and 26 µM in data set [7]. Besides, the inhibition at 10 min, 2 µM in [11] came out at 33.4%.
With `CC(C)(O)CC[C@H]1OC(C)(C)O[C@]1(C)[C@H]1CC=C2C3=C/C(=N\OC(C)(C)C)[C@@H]4C[C@H]5OC(C)(C)O[C@H]5C[C@]4(C)[C@H]3CC[C@@]21C`, the CI in data set [1] was found to be 0.28; in [2] it was 0.98; in [3] it was 1.31; in [5] it was 0.85; in [6], 0.64; in data set [8] it was 0.83. In addition, the CI in data set [9] worked out at 0.83; in data set [10], 1.03. Further, the IC50 is 14.2 µM in data set [4] and 16.9 µM in [7]. Further, the inhibition at 10 min, 2 µM in data set [11] came to 67.5%.
